Results as given in paper PMC5715471 (ACS chemical neuroscience, 2017).
pKi: −log10 of the molar value.

Key:
Alpha2a = Alpha2a (Homo sapiens, UniProt P08913); assay: PDSP radioligand binding, Alpha2a; settings: 10 μM
NET = NET (Homo sapiens, UniProt P23975); assay: PDSP radioligand binding, NET
M5 = M5 (Homo sapiens, UniProt P08912); assay: PDSP radioligand binding, M5; settings: 10 μM
DOR = DOR (Homo sapiens, UniProt P41143); assay: PDSP radioligand binding, DOR; settings: 10 μM
D4 = D4 (Homo sapiens, UniProt P21917); assay: PDSP radioligand binding, D4; settings: 10 μM
[1] = tested on: mouse spared nerve injury (SNI) model; assay: Mechanical sensitivity; format: in vivo
Method in brief: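 Male C57Bl6/J SNI mice, hindpaw mechanical hypersensitivity confirmed 2 weeks post-surgery. Tail-vein IV injection in 100 μL sterile saline (DMSO stock diluted; vehicle DMSO-matched): test compound 10 mg/kg, gabapentin 100 mg/kg, or vehicle, n = 6 each. Blinded von Frey testing (modified up–down) at set time points. Mean ± SEM; two-way ANOVA with Bonferroni post hoc.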

5HT1e = 5HT1e (Homo sapiens, UniProt P28566); assay: PDSP radioligand binding, 5HT1e; settings: 10 μM
Alpha1a = Alpha1a (Homo sapiens, UniProt P35348); assay: PDSP radioligand binding, Alpha1a; settings: 10 μM
D2 = D2 (Homo sapiens, UniProt P14416); assay: PDSP radioligand binding, D2; settings: 10 μM
AMPA = assay: PDSP radioligand binding, AMPA
D1 = D1 (Homo sapiens, UniProt P21728); assay: PDSP radioligand binding, D1; settings: 10 μM
Sequence of D1 (P21728 whole entry): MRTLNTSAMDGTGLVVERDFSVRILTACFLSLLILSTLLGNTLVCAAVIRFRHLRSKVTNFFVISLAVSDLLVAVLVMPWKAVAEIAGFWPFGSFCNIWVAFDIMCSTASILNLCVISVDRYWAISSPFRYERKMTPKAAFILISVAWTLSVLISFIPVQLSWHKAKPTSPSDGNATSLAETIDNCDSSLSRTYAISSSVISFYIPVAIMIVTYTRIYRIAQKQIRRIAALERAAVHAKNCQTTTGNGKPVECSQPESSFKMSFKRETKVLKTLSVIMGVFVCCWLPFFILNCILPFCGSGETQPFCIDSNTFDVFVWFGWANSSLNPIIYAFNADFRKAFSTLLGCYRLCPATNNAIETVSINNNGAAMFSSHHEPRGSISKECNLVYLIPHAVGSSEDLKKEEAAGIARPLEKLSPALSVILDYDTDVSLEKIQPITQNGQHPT

SNI mice = assay: Rotorod test of motor performance; format: in vivo, mouse; settings: IV 10 mg/kg, 48 h after injection, third trial
Method in brief: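 SNI mice given IV vehicle or test compound 10 mg/kg in sterile saline, tested 48 h later. Automated rotorod accelerating to 40 rpm over 200 s. Two training runs; latency to fall recorded on third trial. n = 6 per group; two-tailed t test.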

5HT2C = 5HT2C (Homo sapiens, UniProt P28335); assay: PDSP radioligand binding, 5HT2C; settings: 10 μM
Sequence of 5HT2C (P28335 33-458): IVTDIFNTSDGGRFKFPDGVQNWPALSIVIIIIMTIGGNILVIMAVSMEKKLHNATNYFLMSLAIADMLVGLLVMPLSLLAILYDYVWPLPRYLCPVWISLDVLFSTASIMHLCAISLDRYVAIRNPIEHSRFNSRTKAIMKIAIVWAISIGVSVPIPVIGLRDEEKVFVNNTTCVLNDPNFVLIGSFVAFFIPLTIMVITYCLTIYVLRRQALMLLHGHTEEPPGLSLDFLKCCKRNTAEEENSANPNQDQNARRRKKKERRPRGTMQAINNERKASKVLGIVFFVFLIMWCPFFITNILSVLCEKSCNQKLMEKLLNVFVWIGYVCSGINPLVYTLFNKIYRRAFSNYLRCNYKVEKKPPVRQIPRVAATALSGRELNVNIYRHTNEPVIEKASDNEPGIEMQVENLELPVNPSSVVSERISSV

A3B4 = A3B4 (Rattus norvegicus, UniProt P04757+P12392); assay: PDSP radioligand binding, A3B4; settings: 10 μM
Beta2 = Beta2 (Homo sapiens, UniProt P07550); assay: PDSP radioligand binding, Beta2; settings: 10 μM
Beta1 = Beta1 (Homo sapiens, UniProt P08588); assay: PDSP radioligand binding, Beta1; settings: 10 μM
V1B = V1B (Homo sapiens, UniProt P47901); assay: PDSP radioligand binding, V1B
Sequence of V1B (P47901 whole entry): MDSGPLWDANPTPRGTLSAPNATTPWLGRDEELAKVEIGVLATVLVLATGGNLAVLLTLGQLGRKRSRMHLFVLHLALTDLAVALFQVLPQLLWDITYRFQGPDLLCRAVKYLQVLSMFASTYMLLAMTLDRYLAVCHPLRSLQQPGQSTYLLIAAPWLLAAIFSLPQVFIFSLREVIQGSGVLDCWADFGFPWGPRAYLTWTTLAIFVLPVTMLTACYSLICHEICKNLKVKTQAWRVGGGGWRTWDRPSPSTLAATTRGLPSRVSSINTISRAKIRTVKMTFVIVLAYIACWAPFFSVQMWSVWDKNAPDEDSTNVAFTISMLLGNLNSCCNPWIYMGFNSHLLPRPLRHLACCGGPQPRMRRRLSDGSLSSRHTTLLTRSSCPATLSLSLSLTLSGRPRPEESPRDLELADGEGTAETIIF

5HT1D = 5HT1D (Homo sapiens, UniProt P28221); assay: PDSP radioligand binding, 5HT1D; settings: 10 μM
PBR = PBR (Rattus norvegicus, UniProt P16257); assay: PDSP radioligand binding, PBR; settings: 10 μM
Sequence of PBR (P16257 whole entry): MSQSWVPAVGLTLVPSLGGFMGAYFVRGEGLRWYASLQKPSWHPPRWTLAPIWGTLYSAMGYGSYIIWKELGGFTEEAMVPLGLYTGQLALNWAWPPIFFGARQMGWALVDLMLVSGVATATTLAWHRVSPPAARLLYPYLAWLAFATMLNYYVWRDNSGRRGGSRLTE

A3B2 = A3B2 (Rattus norvegicus, UniProt P04757+P12390); assay: PDSP radioligand binding, A3B2; settings: 10 μM
H3 = H3 (Homo sapiens, UniProt Q9Y5N1); assay: PDSP radioligand binding, H3; settings: 10 μM
Sequence of H3 (Q9Y5N1 whole entry): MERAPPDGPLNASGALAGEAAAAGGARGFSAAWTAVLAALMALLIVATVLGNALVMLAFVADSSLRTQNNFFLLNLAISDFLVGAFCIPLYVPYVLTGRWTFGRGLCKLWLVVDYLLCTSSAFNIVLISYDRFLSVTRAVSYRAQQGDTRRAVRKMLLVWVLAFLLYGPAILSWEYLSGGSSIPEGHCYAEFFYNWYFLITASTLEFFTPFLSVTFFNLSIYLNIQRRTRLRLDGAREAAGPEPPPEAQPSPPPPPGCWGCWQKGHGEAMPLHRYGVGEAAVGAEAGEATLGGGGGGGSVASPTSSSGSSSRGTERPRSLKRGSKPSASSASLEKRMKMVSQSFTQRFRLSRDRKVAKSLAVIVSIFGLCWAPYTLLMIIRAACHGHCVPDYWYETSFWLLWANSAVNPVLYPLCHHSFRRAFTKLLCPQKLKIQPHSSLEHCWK

A4B2 [2] = biological target: T1, A4B2 (Rattus norvegicus, UniProt P09483+P12390); assay: PDSP radioligand binding, A4B2 sourced from rodent brain; settings: 10 μM
T1 sequence (P09483 31-630): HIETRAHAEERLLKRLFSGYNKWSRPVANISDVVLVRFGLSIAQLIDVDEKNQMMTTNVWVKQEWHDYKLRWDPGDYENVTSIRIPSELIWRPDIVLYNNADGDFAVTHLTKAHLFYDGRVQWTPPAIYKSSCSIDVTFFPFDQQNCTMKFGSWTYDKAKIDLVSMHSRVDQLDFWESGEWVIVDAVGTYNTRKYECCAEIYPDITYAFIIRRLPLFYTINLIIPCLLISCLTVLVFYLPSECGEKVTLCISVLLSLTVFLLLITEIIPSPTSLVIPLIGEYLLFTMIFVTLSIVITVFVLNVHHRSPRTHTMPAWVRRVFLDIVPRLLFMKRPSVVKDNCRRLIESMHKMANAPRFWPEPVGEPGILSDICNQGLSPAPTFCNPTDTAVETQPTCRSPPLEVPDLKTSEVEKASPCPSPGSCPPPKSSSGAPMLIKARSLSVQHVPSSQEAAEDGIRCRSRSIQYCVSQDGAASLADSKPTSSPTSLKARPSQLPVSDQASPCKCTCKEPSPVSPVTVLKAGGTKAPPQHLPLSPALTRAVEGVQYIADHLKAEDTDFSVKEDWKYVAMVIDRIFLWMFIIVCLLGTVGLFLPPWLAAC
T1 sequence (P12390 25-500): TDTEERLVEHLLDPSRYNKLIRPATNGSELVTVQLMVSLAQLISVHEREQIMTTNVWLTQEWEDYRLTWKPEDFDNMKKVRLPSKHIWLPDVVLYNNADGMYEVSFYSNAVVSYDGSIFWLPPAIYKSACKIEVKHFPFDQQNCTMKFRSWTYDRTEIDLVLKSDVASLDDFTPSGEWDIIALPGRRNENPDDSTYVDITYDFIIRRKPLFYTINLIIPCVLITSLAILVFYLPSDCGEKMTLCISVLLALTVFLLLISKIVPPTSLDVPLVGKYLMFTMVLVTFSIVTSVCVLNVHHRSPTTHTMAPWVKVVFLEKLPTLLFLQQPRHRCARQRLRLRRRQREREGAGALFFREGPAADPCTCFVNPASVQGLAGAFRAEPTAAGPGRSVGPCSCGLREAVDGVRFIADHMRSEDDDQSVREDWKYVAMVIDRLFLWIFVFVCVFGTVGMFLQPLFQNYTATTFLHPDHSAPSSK

5HT5a = 5HT5a (Homo sapiens, UniProt P47898); assay: PDSP radioligand binding, 5HT5a; settings: 10 μM
A7 = A7 (Rattus norvegicus, UniProt Q05941); assay: PDSP radioligand binding, A7 sourced from rodent brain; settings: 10 μM
SERT = SERT (Homo sapiens, UniProt P31645); assay: PDSP radioligand binding, SERT; settings: 10 μM
σ2R/Tmem97 = biological target: T2, σ2R/Tmem97 (Rattus norvegicus, UniProt Q5U3Y7); assay: Sigma 2 receptor competition binding with [3H]-ditolylguanidine; settings: σ2R from rat PC12 cells
T2 sequence (Q5U3Y7 1-176): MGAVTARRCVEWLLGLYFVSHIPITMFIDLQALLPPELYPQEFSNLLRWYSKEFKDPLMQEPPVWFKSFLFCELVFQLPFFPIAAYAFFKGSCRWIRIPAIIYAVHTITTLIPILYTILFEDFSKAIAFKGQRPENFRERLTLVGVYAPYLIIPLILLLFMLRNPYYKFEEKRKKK

Alpha1d = Alpha1d (Homo sapiens, UniProt P25100); assay: PDSP radioligand binding, Alpha1d; settings: 10 μM
Alpha1c = assay: PDSP radioligand binding, Alpha1c; settings: 10 μM
GabaA = assay: PDSP radioligand binding, GabaA; settings: 10 μM
M1 = M1 (Homo sapiens, UniProt P11229); assay: PDSP radioligand binding, M1; settings: 10 μM
5HT2A = 5HT2A (Homo sapiens, UniProt P28223); assay: PDSP radioligand binding, 5HT2A; settings: 10 μM
A2B2 = A2B2 (Rattus norvegicus, UniProt P12389+P12390); assay: PDSP radioligand binding, A2B2; settings: 10 μM
5HT6 = 5HT6 (Homo sapiens, UniProt P50406); assay: PDSP radioligand binding, 5HT6; settings: 10 μM
Sequence of 5HT6 (P50406 whole entry): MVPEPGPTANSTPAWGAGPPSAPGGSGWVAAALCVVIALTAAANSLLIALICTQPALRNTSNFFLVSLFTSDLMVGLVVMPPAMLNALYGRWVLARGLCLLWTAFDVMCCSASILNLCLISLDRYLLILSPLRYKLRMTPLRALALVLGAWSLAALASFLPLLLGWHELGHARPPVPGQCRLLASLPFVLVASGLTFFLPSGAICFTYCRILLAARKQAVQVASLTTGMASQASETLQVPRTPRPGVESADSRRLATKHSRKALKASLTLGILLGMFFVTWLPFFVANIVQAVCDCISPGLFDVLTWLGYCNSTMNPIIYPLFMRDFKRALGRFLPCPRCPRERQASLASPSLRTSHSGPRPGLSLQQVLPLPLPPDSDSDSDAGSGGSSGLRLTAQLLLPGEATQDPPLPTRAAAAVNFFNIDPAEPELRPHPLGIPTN

D5 = D5 (Homo sapiens, UniProt P21918); assay: PDSP radioligand binding, D5; settings: 10 μM
A4B2 [3] = biological target: T1, A4B2; assay: PDSP radioligand binding, A4B2; settings: 10 μM
M2 = M2 (Homo sapiens, UniProt P08172); assay: PDSP radioligand binding, M2; settings: 10 μM
Beta3 = Beta3 (Homo sapiens, UniProt P13945); assay: PDSP radioligand binding, Beta3; settings: 10 μM
M3 = M3 (Homo sapiens, UniProt P20309); assay: PDSP radioligand binding, M3; settings: 10 μM
Sequence of M3 (P20309 whole entry): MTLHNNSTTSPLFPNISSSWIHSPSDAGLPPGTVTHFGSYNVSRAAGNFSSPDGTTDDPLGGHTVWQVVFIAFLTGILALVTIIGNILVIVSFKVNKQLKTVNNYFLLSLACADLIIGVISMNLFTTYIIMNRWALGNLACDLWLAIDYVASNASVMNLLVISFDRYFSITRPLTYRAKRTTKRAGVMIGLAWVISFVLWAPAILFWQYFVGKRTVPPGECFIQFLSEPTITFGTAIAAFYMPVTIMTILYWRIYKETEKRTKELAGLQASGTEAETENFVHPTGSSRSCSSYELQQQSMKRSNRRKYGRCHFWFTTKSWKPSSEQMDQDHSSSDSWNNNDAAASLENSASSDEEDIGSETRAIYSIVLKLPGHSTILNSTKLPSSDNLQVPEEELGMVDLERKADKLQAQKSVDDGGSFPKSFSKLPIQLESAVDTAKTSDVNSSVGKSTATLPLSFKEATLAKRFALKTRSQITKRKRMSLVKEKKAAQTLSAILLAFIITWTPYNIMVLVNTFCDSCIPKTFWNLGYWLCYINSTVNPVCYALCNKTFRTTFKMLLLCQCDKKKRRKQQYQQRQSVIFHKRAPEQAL

KOR = KOR (Homo sapiens, UniProt P41145); assay: PDSP radioligand binding, KOR
5HT7 = 5HT7 (Homo sapiens, UniProt P34969); assay: PDSP radioligand binding, 5HT7; settings: 10 μM

Sequence of DOR (P41143 whole entry): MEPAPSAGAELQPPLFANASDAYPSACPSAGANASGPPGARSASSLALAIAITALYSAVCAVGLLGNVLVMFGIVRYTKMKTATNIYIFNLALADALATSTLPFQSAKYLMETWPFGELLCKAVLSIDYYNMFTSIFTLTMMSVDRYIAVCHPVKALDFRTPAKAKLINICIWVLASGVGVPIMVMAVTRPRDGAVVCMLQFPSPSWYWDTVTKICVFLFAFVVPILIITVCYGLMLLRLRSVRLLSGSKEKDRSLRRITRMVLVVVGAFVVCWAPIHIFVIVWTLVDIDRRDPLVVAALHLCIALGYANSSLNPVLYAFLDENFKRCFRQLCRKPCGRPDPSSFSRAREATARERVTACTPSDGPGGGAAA
Sequence of Alpha2a (P08913 whole entry): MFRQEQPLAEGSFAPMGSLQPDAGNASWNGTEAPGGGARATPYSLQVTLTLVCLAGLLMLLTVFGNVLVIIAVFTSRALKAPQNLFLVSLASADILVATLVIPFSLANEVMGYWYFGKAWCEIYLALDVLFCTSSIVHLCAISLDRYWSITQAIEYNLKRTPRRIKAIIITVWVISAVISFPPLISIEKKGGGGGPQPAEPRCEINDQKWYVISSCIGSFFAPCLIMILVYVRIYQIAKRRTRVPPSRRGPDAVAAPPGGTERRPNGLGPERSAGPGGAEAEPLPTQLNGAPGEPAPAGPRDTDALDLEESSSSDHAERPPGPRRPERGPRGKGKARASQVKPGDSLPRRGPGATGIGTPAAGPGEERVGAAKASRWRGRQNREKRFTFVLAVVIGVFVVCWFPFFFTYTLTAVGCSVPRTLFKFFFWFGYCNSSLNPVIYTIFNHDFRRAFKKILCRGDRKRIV

SMILES: OCCCN1CCCC2CC1c1cc(-c3ccc(C(F)(F)F)cc3)ccc12 (racemic) [UKH-1114, (±)-9-(4-(Trifluoromethyl)phenyl)-3,4,5,6-tetrahydro-1,6-methanobenzo[c]azocin-2(1H)-yl)propan-1-ol]
- inhibition of radioligand binding (Ki column, footnote a) (Alpha2a): ^a (<50% inhibition of radioligand binding at 10 μM)
- pKi (NET): 5.98
- inhibition of radioligand binding (Ki column, footnote a) (M5): ^a (<50% inhibition of radioligand binding at 10 μM)
- inhibition of radioligand binding (Ki column, footnote a) (DOR): ^a (<50% inhibition of radioligand binding at 10 μM)
- inhibition of radioligand binding (Ki column, footnote a) (D4): ^a (<50% inhibition of radioligand binding at 10 μM)
- effect on SNI-induced mechanical hypersensitivity ([1]; IV 10 mg/kg): complete reversal of mechanical hypersensitivity
- duration of relief of mechanical hypersensitivity ([1]; systemic 10 mg/kg): 48 h
- peak magnitude of effect compared with gabapentin ([1]; systemic 10 mg/kg vs gabapentin 100 mg/kg): equivalent to 100 mg/kg gabapentin
- inhibition of radioligand binding (Ki column, footnote a) (5HT1e): ^a (<50% inhibition of radioligand binding at 10 μM)
- inhibition of radioligand binding (Ki column, footnote a) (Alpha1a): ^a (<50% inhibition of radioligand binding at 10 μM)
- inhibition of radioligand binding (Ki column, footnote a) (D2): ^a (<50% inhibition of radioligand binding at 10 μM)
- pKi (AMPA): < 5.00
- inhibition of radioligand binding (Ki column, footnote a) (D1): ^a (<50% inhibition of radioligand binding at 10 μM)
- effect on motor performance (latency to fall, rotorod) (SNI mice): no effect
- inhibition of radioligand binding (Ki column, footnote a) (5HT2C): ^a (<50% inhibition of radioligand binding at 10 μM)
- inhibition of radioligand binding (Ki column, footnote a) (A3B4): ^a (<50% inhibition of radioligand binding at 10 μM)
- inhibition of radioligand binding (Ki column, footnote a) (Beta2): ^a (<50% inhibition of radioligand binding at 10 μM)
- inhibition of radioligand binding (Ki column, footnote a) (Beta1): ^a (<50% inhibition of radioligand binding at 10 μM)
- pKi (V1B): < 5.00
- inhibition of radioligand binding (Ki column, footnote a) (5HT1D): ^a (<50% inhibition of radioligand binding at 10 μM)
- inhibition of radioligand binding (Ki column, footnote a) (PBR): ^a (<50% inhibition of radioligand binding at 10 μM)
- inhibition of radioligand binding (Ki column, footnote a) (A3B2): ^a (<50% inhibition of radioligand binding at 10 μM)
- inhibition of radioligand binding (Ki column, footnote a) (H3): ^a (<50% inhibition of radioligand binding at 10 μM)
- inhibition of radioligand binding (Ki column, footnote a) (A4B2 [2]): ^a (<50% inhibition of radioligand binding at 10 μM)
- inhibition of radioligand binding (Ki column, footnote a) (5HT5a): ^a (<50% inhibition of radioligand binding at 10 μM)
- inhibition of radioligand binding (Ki column, footnote a) (A7): ^a (<50% inhibition of radioligand binding at 10 μM)
- inhibition of radioligand binding (Ki column, footnote a) (SERT): ^a (<50% inhibition of radioligand binding at 10 μM)
- affinity at σ2R/Tmem97 (in words) (σ2R/Tmem97): high affinity
- inhibition of radioligand binding (Ki column, footnote a) (Alpha1d): ^a (<50% inhibition of radioligand binding at 10 μM)
- inhibition of radioligand binding (Ki column, footnote a) (Alpha1c): ^a (<50% inhibition of radioligand binding at 10 μM)
- inhibition of radioligand binding (Ki column, footnote a) (GabaA): ^a (<50% inhibition of radioligand binding at 10 μM)
- inhibition of radioligand binding (Ki column, footnote a) (M1): ^a (<50% inhibition of radioligand binding at 10 μM)
- inhibition of radioligand binding (Ki column, footnote a) (5HT2A): ^a (<50% inhibition of radioligand binding at 10 μM)
- inhibition of radioligand binding (Ki column, footnote a) (A2B2): ^a (<50% inhibition of radioligand binding at 10 μM)
- inhibition of radioligand binding (Ki column, footnote a) (5HT6): ^a (<50% inhibition of radioligand binding at 10 μM)
- inhibition of radioligand binding (Ki column, footnote a) (D5): ^a (<50% inhibition of radioligand binding at 10 μM)
- inhibition of radioligand binding (Ki column, footnote a) (A4B2 [3]): ^a (<50% inhibition of radioligand binding at 10 μM)
- inhibition of radioligand binding (Ki column, footnote a) (M2): ^a (<50% inhibition of radioligand binding at 10 μM)
- inhibition of radioligand binding (Ki column, footnote a) (Beta3): ^a (<50% inhibition of radioligand binding at 10 μM)
- inhibition of radioligand binding (Ki column, footnote a) (M3): ^a (<50% inhibition of radioligand binding at 10 μM)
- pKi (KOR): 5.86
- inhibition of radioligand binding (Ki column, footnote a) (5HT7): ^a (<50% inhibition of radioligand binding at 10 μM)
